{"source": "ChEMBL document CHEMBL3272198", "about": "“Preparation and in vitro antifungal activities of some quinolizidine derived hemiaminals and beta-tert-amino sulfides” (1976)", "format_in_all_cases": "functional", "key": {"Blastomyces dermatitidis [1]": {"test_system": "Blastomyces dermatitidis", "test": "Antifungal activity against Blastomyces dermatitidis Gilchrist & Stokes isolate 1107 at 100 ug/ml after 3 weeks (reference value: 40 mm)", "conditions": "Gilchrist & Stokes isolate 1107, 504 h, read-out: DIZ", "summary_of_the_method": "(§1)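 Mycelial phase grown on Sabouraud dextrose agar at 25°C. Agar pH was set to 6 before the test solution was added and was 5.0-5.5 after. Test solutions contained HOAc and Me2SO, and solvent and blank controls were included. Each quadrant was center-inoculated with a 2 × 2 mm piece of a 2-week-old mycelial culture. Colony diameter was measured weekly for 3 weeks and reported as total increments (mm). Duplicates were run.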"}, "Blastomyces dermatitidis [2]": {"test_system": "Blastomyces dermatitidis", "test": "Antifungal activity against Blastomyces dermatitidis Gilchrist & Stokes isolate 1107 at 60 ug/ml after 3 weeks (reference value: 40 mm)", "conditions": "Gilchrist & Stokes isolate 1107, 504 h, read-out: DIZ", "summary_of_the_method": "as §1"}, "Blastomyces dermatitidis [3]": {"test_system": "Blastomyces dermatitidis", "test": "Antifungal activity against Blastomyces dermatitidis Gilchrist & Stokes isolate 1107 at 20 ug/ml after 3 weeks (reference value: 40 mm)", "conditions": "Gilchrist & Stokes isolate 1107, 504 h, read-out: DIZ"}, "Histoplasma capsulatum [4]": {"test_system": "Histoplasma capsulatum", "test": "Antifungal activity against Histoplasma capsulatum Darling isolate 1106 at 80 ug/ml after 1 week (reference value: 14 mm)"}, "Histoplasma capsulatum [5]": {"test_system": "Histoplasma capsulatum", "test": "Antifungal activity against Histoplasma capsulatum Darling isolate 1106 at 20 ug/ml after 1 week (reference value: 14 mm)", "conditions": "Darling isolate 1106, 168 h, read-out: DIZ"}, "Histoplasma capsulatum [6]": {"test_system": "Histoplasma capsulatum", "test": "Antifungal activity against Histoplasma capsulatum Darling isolate 1106 at 10 ug/ml after 1 week (reference value: 14 mm)", "conditions": "Darling isolate 1106, 168 h, read-out: DIZ"}, "Histoplasma capsulatum [7]": {"test_system": "Histoplasma capsulatum", "test": "Antifungal activity against Histoplasma capsulatum Darling isolate 1106 at 100 ug/ml after 2 weeks (reference value: 25 mm)"}, "Histoplasma capsulatum [8]": {"test_system": "Histoplasma capsulatum", "test": "Antifungal activity against Histoplasma capsulatum Darling isolate 1106 at 80 ug/ml after 2 weeks (reference value: 25 mm)"}, "Histoplasma capsulatum [9]": {"test_system": "Histoplasma capsulatum", "test": "Antifungal activity against Histoplasma capsulatum Darling isolate 1106 at 60 ug/ml after 2 weeks (reference value: 25 mm)"}, "Histoplasma capsulatum [10]": {"test_system": "Histoplasma capsulatum", "test": "Antifungal activity against Histoplasma capsulatum Darling isolate 1106 at 10 ug/ml after 2 weeks (reference value: 25 mm)", "conditions": "Darling isolate 1106, 336 h, read-out: DIZ"}, "Histoplasma capsulatum [11]": {"test_system": "Histoplasma capsulatum", "test": "Antifungal activity against Histoplasma capsulatum Darling isolate 1106 at 100 ug/ml after 3 weeks (reference value: 31 mm)"}, "Histoplasma capsulatum [12]": {"test_system": "Histoplasma capsulatum", "test": "Antifungal activity against Histoplasma capsulatum Darling isolate 1106 at 40 ug/ml after 3 weeks (reference value: 31 mm)", "conditions": "Darling isolate 1106, 504 h, read-out: DIZ"}, "Histoplasma capsulatum [13]": {"test_system": "Histoplasma capsulatum", "test": "Antifungal activity against Histoplasma capsulatum Darling isolate 1106 at 20 ug/ml after 3 weeks (reference value: 31 mm)", "conditions": "Darling isolate 1106, 504 h, read-out: DIZ"}, "Blastomyces dermatitidis [14]": {"test_system": "Blastomyces dermatitidis", "test": "Antifungal activity against Blastomyces dermatitidis Gilchrist & Stokes isolate 1099 at 60 ug/ml after 2 weeks (reference value: 27 mm)", "conditions": "Gilchrist & Stokes isolate 1099, 336 h, read-out: DIZ", "summary_of_the_method": "as §1"}, "Blastomyces dermatitidis [15]": {"test_system": "Blastomyces dermatitidis", "test": "Antifungal activity against Blastomyces dermatitidis Gilchrist & Stokes isolate 1099 at 40 ug/ml after 2 weeks (reference value: 27 mm)", "conditions": "Gilchrist & Stokes isolate 1099, 336 h, read-out: DIZ", "summary_of_the_method": "as §1"}, "Blastomyces dermatitidis [16]": {"test_system": "Blastomyces dermatitidis", "test": "Antifungal activity against Blastomyces dermatitidis Gilchrist & Stokes isolate 1099 at 20 ug/ml after 2 weeks (reference value: 27 mm)", "conditions": "Gilchrist & Stokes isolate 1099, 336 h, read-out: DIZ"}, "Blastomyces dermatitidis [17]": {"test_system": "Blastomyces dermatitidis", "test": "Antifungal activity against Blastomyces dermatitidis Gilchrist & Stokes isolate 1099 at 100 ug/ml after 3 weeks (reference value: 34 mm)", "summary_of_the_method": "as §1"}, "Blastomyces dermatitidis [18]": {"test_system": "Blastomyces dermatitidis", "test": "Antifungal activity against Blastomyces dermatitidis Gilchrist & Stokes isolate 1099 at 60 ug/ml after 3 weeks (reference value: 34 mm)", "conditions": "Gilchrist & Stokes isolate 1099, 504 h, read-out: DIZ", "summary_of_the_method": "as §1"}, "Blastomyces dermatitidis [19]": {"test_system": "Blastomyces dermatitidis", "test": "Antifungal activity against Blastomyces dermatitidis Gilchrist & Stokes isolate 1099 at 40 ug/ml after 3 weeks (reference value: 34 mm)", "conditions": "Gilchrist & Stokes isolate 1099, 504 h, read-out: DIZ", "summary_of_the_method": "as §1"}, "Blastomyces dermatitidis [20]": {"test_system": "Blastomyces dermatitidis", "test": "Antifungal activity against Blastomyces dermatitidis Gilchrist & Stokes isolate 1099 at 20 ug/ml after 3 weeks (reference value: 34 mm)", "conditions": "Gilchrist & Stokes isolate 1099, 504 h, read-out: DIZ"}, "Blastomyces dermatitidis [21]": {"test_system": "Blastomyces dermatitidis", "test": "Antifungal activity against Blastomyces dermatitidis Gilchrist & Stokes isolate 1107 at 60 ug/ml after 1 week (reference value: 20 mm)"}, "Blastomyces dermatitidis [22]": {"test_system": "Blastomyces dermatitidis", "test": "Antifungal activity against Blastomyces dermatitidis Gilchrist & Stokes isolate 1107 at 10 ug/ml after 1 week (reference value: 20 mm)", "conditions": "Gilchrist & Stokes isolate 1107, 168 h, read-out: DIZ", "summary_of_the_method": "as §1"}, "Blastomyces dermatitidis [23]": {"test_system": "Blastomyces dermatitidis", "test": "Antifungal activity against Blastomyces dermatitidis Gilchrist & Stokes isolate 1107 at 80 ug/ml after 2 weeks (reference value: 35 mm)", "conditions": "Gilchrist & Stokes isolate 1107, 336 h, read-out: DIZ", "summary_of_the_method": "as §1"}, "Blastomyces dermatitidis [24]": {"test_system": "Blastomyces dermatitidis", "test": "Antifungal activity against Blastomyces dermatitidis Gilchrist & Stokes isolate 1107 at 40 ug/ml after 2 weeks (reference value: 35 mm)", "conditions": "Gilchrist & Stokes isolate 1107, 336 h, read-out: DIZ", "summary_of_the_method": "as §1"}, "Blastomyces dermatitidis [25]": {"test_system": "Blastomyces dermatitidis", "test": "Antifungal activity against Blastomyces dermatitidis Gilchrist & Stokes isolate 1107 at 20 ug/ml after 2 weeks (reference value: 35 mm)", "conditions": "Gilchrist & Stokes isolate 1107, 336 h, read-out: DIZ"}, "Histoplasma capsulatum [26]": {"test_system": "Histoplasma capsulatum", "test": "Antifungal activity against Histoplasma capsulatum Darling isolate 1098 at 100 ug/ml after 1 week (reference value: 12 mm)"}, "Histoplasma capsulatum [27]": {"test_system": "Histoplasma capsulatum", "test": "Antifungal activity against Histoplasma capsulatum Darling isolate 1098 at 60 ug/ml after 1 week (reference value: 12 mm)"}, "Histoplasma capsulatum [28]": {"test_system": "Histoplasma capsulatum", "test": "Antifungal activity against Histoplasma capsulatum Darling isolate 1098 at 100 ug/ml after 2 weeks (reference value: 21 mm)"}, "Histoplasma capsulatum [29]": {"test_system": "Histoplasma capsulatum", "test": "Antifungal activity against Histoplasma capsulatum Darling isolate 1098 at 40 ug/ml after 2 weeks (reference value: 21 mm)", "conditions": "Darling isolate 1098, 336 h, read-out: DIZ"}, "Histoplasma capsulatum [30]": {"test_system": "Histoplasma capsulatum", "test": "Antifungal activity against Histoplasma capsulatum Darling isolate 1098 at 100 ug/ml after 3 weeks (reference value: 28 mm)"}, "Histoplasma capsulatum [31]": {"test_system": "Histoplasma capsulatum", "test": "Antifungal activity against Histoplasma capsulatum Darling isolate 1098 at 80 ug/ml after 3 weeks (reference value: 28 mm)"}, "Histoplasma capsulatum [32]": {"test_system": "Histoplasma capsulatum", "test": "Antifungal activity against Histoplasma capsulatum Darling isolate 1098 at 40 ug/ml after 3 weeks (reference value: 28 mm)", "conditions": "Darling isolate 1098, 504 h, read-out: DIZ"}, "Histoplasma capsulatum [33]": {"test_system": "Histoplasma capsulatum", "test": "Antifungal activity against Histoplasma capsulatum Darling isolate 1098 at 20 ug/ml after 3 weeks (reference value: 28 mm)", "conditions": "Darling isolate 1098, 504 h, read-out: DIZ"}}, "note": "Calls of active or inactive are those of the source. No cut-off for these calls is given here.", "data": [{"smiles": "C[C@@H]1CC[C@@H](c2ccoc2)N2C(O)[C@@](C)(Sc3ccccc3)CC[C@@H]12", "note": "(stereo partly drawn)", "values": [{"measurement": "zone of inhibition at 100 µg/mL", "setting": "Blastomyces dermatitidis [1]", "result": 3, "unit": "mm"}, {"measurement": "zone of inhibition at 60 µg/mL", "setting": "Blastomyces dermatitidis [2]", "result": 14, "unit": "mm"}, {"measurement": "zone of inhibition at 20 µg/mL", "setting": "Blastomyces dermatitidis [3]", "result": 22, "unit": "mm"}, {"measurement": "Activity", "setting": "Histoplasma capsulatum [4]", "result": "Active"}, {"measurement": "zone of inhibition at 20 µg/mL", "setting": "Histoplasma capsulatum [5]", "result": 6, "unit": "mm"}, {"measurement": "zone of inhibition at 10 µg/mL", "setting": "Histoplasma capsulatum [6]", "result": 9, "unit": "mm"}, {"measurement": "Activity", "setting": "Histoplasma capsulatum [7]", "result": "Active"}, {"measurement": "Activity", "setting": "Histoplasma capsulatum [8]", "result": "Active"}, {"measurement": "Activity", "setting": "Histoplasma capsulatum [9]", "result": "Active"}, {"measurement": "zone of inhibition at 10 µg/mL", "setting": "Histoplasma capsulatum [10]", "result": 19, "unit": "mm"}, {"measurement": "Activity", "setting": "Histoplasma capsulatum [11]", "result": "Active"}, {"measurement": "zone of inhibition at 40 µg/mL", "setting": "Histoplasma capsulatum [12]", "result": 5, "unit": "mm"}, {"measurement": "zone of inhibition at 20 µg/mL", "setting": "Histoplasma capsulatum [13]", "result": 15, "unit": "mm"}, {"measurement": "zone of inhibition at 60 µg/mL", "setting": "Blastomyces dermatitidis [14]", "result": 6, "unit": "mm"}, {"measurement": "zone of inhibition at 40 µg/mL", "setting": "Blastomyces dermatitidis [15]", "result": 10, "unit": "mm"}, {"measurement": "zone of inhibition at 20 µg/mL", "setting": "Blastomyces dermatitidis [16]", "result": 14, "unit": "mm"}, {"measurement": "Activity", "setting": "Blastomyces dermatitidis [17]", "result": "Active"}, {"measurement": "zone of inhibition at 60 µg/mL", "setting": "Blastomyces dermatitidis [18]", "result": 9, "unit": "mm"}, {"measurement": "zone of inhibition at 40 µg/mL", "setting": "Blastomyces dermatitidis [19]", "result": 14, "unit": "mm"}, {"measurement": "zone of inhibition at 20 µg/mL", "setting": "Blastomyces dermatitidis [20]", "result": 18, "unit": "mm"}, {"measurement": "Activity", "setting": "Blastomyces dermatitidis [21]", "result": "Active"}, {"measurement": "zone of inhibition at 10 µg/mL", "setting": "Blastomyces dermatitidis [22]", "result": 13, "unit": "mm"}, {"measurement": "zone of inhibition at 80 µg/mL", "setting": "Blastomyces dermatitidis [23]", "result": 3, "unit": "mm"}, {"measurement": "zone of inhibition at 40 µg/mL", "setting": "Blastomyces dermatitidis [24]", "result": 15, "unit": "mm"}, {"measurement": "zone of inhibition at 20 µg/mL", "setting": "Blastomyces dermatitidis [25]", "result": 18, "unit": "mm"}, {"measurement": "Activity", "setting": "Histoplasma capsulatum [26]", "result": "Active"}, {"measurement": "Activity", "setting": "Histoplasma capsulatum [27]", "result": "Active"}, {"measurement": "Activity", "setting": "Histoplasma capsulatum [28]", "result": "Active"}, {"measurement": "zone of inhibition at 40 µg/mL", "setting": "Histoplasma capsulatum [29]", "result": 9, "unit": "mm"}, {"measurement": "Activity", "setting": "Histoplasma capsulatum [30]", "result": "Active"}, {"measurement": "Activity", "setting": "Histoplasma capsulatum [31]", "result": "Active"}, {"measurement": "zone of inhibition at 40 µg/mL", "setting": "Histoplasma capsulatum [32]", "result": 13, "unit": "mm"}, {"measurement": "zone of inhibition at 20 µg/mL", "setting": "Histoplasma capsulatum [33]", "result": 18, "unit": "mm"}]}]}
